# Screens as filed in PubChem BioAssay.
# TRPC6 inh = mouse TRPC6 channel inhibitors, primary screen, cell-based, HEK293, membrane potential dye; Short transient receptor potential channel 6 (Mus musculus), Q61143; 310,000 tested, 1.1% active; AID 2553, 2010; B-score at 10 µM; ACh-evoked depolarization; active compounds read low;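 active means B-score under library mean minus 3 SD, initial fluorescence not abnormally high, positive integrated signal ratio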;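 further: B-score derived from integrated fluorescence ratio over the kinetic read; more negative B-score means stronger inhibition of depolarization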
# TRPC4 agonist = activators of mouse TRPC4 channel, primary screen, Fluo4 calcium, HEK293 TRPC4beta/mu-opioid cells; Short transient receptor potential channel 4 (Mus musculus), Q9QUQ5; Fluo4 calcium fluorescence; active compounds read high; B-score at 10 µM; 310,000 tested, 0.49% active;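 active means B-score above 5 SD of library B-scores, and initial fluorescence ratio not above library mean plus 5 SD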;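 further: positive B-score marks a calcium rise read as TRPC4 activation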
# Target sequence (Q9QUQ5 whole entry, looked up): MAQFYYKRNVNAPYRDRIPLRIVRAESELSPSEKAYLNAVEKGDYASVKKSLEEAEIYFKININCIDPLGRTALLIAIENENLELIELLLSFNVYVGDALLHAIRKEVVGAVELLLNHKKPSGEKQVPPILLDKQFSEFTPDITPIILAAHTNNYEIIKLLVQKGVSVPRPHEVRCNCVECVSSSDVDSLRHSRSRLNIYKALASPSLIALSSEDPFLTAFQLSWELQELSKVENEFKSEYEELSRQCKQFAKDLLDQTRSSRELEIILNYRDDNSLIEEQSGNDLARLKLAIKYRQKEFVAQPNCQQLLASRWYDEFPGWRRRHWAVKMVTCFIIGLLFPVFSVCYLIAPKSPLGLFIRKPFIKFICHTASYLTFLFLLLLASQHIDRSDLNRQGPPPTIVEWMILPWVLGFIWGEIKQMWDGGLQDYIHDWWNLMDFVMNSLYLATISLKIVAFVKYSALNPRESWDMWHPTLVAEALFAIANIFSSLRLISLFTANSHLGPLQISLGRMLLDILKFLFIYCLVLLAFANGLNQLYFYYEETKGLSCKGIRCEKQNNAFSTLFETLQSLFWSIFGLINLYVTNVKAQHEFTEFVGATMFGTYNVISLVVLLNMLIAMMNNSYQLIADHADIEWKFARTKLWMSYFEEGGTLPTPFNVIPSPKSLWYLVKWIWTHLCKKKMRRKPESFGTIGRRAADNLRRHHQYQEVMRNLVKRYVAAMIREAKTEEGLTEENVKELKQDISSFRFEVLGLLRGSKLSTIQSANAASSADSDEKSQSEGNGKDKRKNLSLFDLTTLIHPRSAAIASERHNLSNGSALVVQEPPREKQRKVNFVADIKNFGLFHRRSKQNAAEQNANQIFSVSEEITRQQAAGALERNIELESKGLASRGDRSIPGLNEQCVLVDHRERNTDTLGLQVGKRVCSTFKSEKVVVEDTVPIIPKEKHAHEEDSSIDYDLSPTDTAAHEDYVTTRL
#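 Technique: kinetic Fluo4 calcium fluorescence; Test system: TRPC4beta and mu-opioid receptor HEK293 stable cells; Measure: B-scored integrated calcium fluorescence ratio; Benchmarks: low control buffer alone, high control maximal DAMGO; Schedule: 45 min room-temperature Fluo4 loading, 110 s read.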
# TRPC4 PAM = positive allosteric modulators of TRPC4, primary screen, cell-based, mouse TRPC4beta, HEK293 mu-opioid, Fluo-4 calcium | Short transient receptor potential channel 4 (Mus musculus), Q9QUQ5 | DAMGO EC20, Fluo-4 Ca2+ flux; active compounds read high | B-score at 10 µM | 310,000 tested, 0.42% active;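 active means B-score of calcium response area above 5 SD of library B-scores, with initial fluorescence ratio within 5 SD of library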;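 further: B-score of integrated fluorescence ratio over time as area under calcium response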
# TRPC4 inh = inhibitors of mouse TRPC4 channel, primary screen, Fluo4 calcium, HEK293 TRPC4beta/mu-opioid cells; Short transient receptor potential channel 4 (Mus musculus), Q9QUQ5; DAMGO-evoked Fluo4 calcium flux; active compounds read low; B-score at 10 µM; 300,000 tested, 0.39% active;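 active means B-score over 3 SD under the library average, no early fluorescence shift, positive overall ratio signal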
#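 test system = HEK293 cells with stable TRPC4beta plus mu-opioid receptor expression | detection = Fluo4 Ca2+ flux fluorescence | read-out = integrated fluorescence ratio relative to baseline, converted to per-well B score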
# TRPC6 activator = mouse TRPC6 channel activators, primary screen, cell-based, HEK293, membrane potential dye | Short transient receptor potential channel 6 (Mus musculus), Q61143 | HEK293-TRPC6 membrane potential dye fluorescence; active compounds read high | B-score at 10 µM | 310,000 tested, 0.13% active | AID 2550, 2010;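 active means B-score of the integrated fluorescence ratio above library mean plus 3 SD, and starting fluorescence ratio within library mean plus 5 SD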;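 further: higher score means more depolarization so channel activation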
# TRPC4 spec 2 = second selectivity test of TRPC6 inhibitors: effect on mouse TRPC4 | shares compounds with TRPC6 inh | HEK293 TRPC4/MOR, membrane potential dye fluorescence; channel activated by saturating DAMGO dose | inhibition, % at 10 µM | 920 tested, 42% active | AID 2776;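 active means compounds whose fluorescence signal differed from control wells by over 3 SD, either direction, in both duplicate plates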
# TRPC4 spec = mouse TRPC4 modulation by TRPC6 hits, confirmation, selectivity assay for TRPC6 inhibitor project, cell-based, HEK293 TRPC4/mu-opioid, membrane potential dye | membrane potential fluorescence | shares compounds with TRPC6 inh | activity change, negative = inhibition, % at 10 µM | 920 tested, 61% active;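 active means rise or fall in signal beyond 3 SD of buffer-only wells in both replicate plates, either sign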;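 further: integrated kinetic ratio of fluorescence range over baseline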
# HEK293 MPD ctr 2-1 = nonspecific membrane potential effects, parental HEK293, confirmation, counter-screen for TRPC6 inhibitor project, cell-based, second counter screen. shares compounds with TRPC6 inh. parental HEK293 membrane potential dye fluorescence; maximal acetylcholine challenge after compound addition. signal change vs control, % at 10 µM. 920 tested, 31% active;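 active means membrane potential signal moving either way by over 3 SD of the maximum-effect control, in both duplicate plates, meaning non-specific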
# HEK293 MPD ctr-1 = membrane potential modulation in parental HEK293, confirmation, counter-screen for TRPC6 inhibitor project, cell-based; shares compounds with TRPC6 inh; parental HEK293 membrane potential dye fluorescence; membrane potential signal change, % at 10 µM; 920 tested, 60% active;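 active means membrane potential signal shifting up or down by more than 3 SD of buffer-only wells, on both duplicate plates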
# HEK293 MPD ctr-2 = parental HEK293 membrane potential modulation, confirmation, counter-screen for TRPC6 modulator project, cell-based; membrane potential signal change, % at 10 µM; 2,400 tested, 51% active; membrane potential dye fluorescence; shares compounds with TRPC6 inh; AID 488924, 2010;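 active means membrane potential signal moves up or down beyond 5 SD from buffer-only wells, on both duplicate plates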
# HEK293 MPD ctr 2-2 = second counter-screen for TRPC6 modulators: effect in parental HEK293 cells. inhibition, % at 10 µM. shares compounds with TRPC6 inh. membrane potential dye fluorescence; after compound, maximal acetylcholine stimulation. AID 488926. 2,400 tested, 14% active;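 active means membrane potential signal drops by more than 5 SD from the mean control signal, in both duplicate plates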;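 further: plate controls were acetylcholine ECmax control wells for no effect and buffer only wells for full effect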
# TRPC4 ctr mod = TRPC4 modulation by TRPC6 hit compounds, confirmation, selectivity assay for TRPC6 modulator project, cell-based, HEK293 TRPC4/mu-opioid, membrane potential dye, mouse | shares compounds with TRPC6 inh | membrane potential fluorescence | percent change from control (negative = decrease, positive = increase), % at 10 µM | 2,400 tested, 69% active;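 active means membrane potential signal moved up or down beyond 5 SD of buffer control wells, in both duplicate plates, actives on both sides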;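 further: plate controls were assay buffer wells for no effect and DAMGO maximal-effect wells for full effect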
# TRPC4 ctr inh 2 = mouse TRPC4 off-target activity of TRPC6 modulators, second screen | AID 488928 | inhibition, % at 10 µM | HEK293 TRPC4/mu-opioid, membrane potential dye fluorescence; stimulated with maximal-effect DAMGO | shares compounds with TRPC6 inh | 2,400 tested, 55% active;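 active means drop in membrane potential signal beyond 5 SD of the control wells in both duplicate plates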;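 further: TRPC4 counter screen for TRPC6 hits run under conditions tuned for TRPC6 not TRPC4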
# TRPC6 block conf = mouse TRPC6 channel inhibitors, confirmation, HEK293 cells, membrane potential dye, duplicate. AID 488960, 2010. ACh-evoked depolarization. inhibition, % at 10 µM. shares compounds with TRPC6 inh. 3,300 tested, 43% active;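 active means fluorescence ratio falls more than 5 SD below the full-stimulation control mean, in both duplicate runs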;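 further: integrated fluorescence ratio of peak minus minimum over baseline after agonist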
# TRPC6 act confirm = mouse TRPC6 channel activators, confirmation, HEK293 cells, membrane potential dye, duplicate | shares compounds with TRPC6 inh | HEK293-TRPC6 membrane potential dye fluorescence, FDSS | activation, % at 10 µM | 2,800 tested, 11% active;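 active means ratio signal rise beyond 5 SD above unstimulated control wells' mean, seen in both duplicate runs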;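 further: plate controls were buffer EC0 wells for no effect and acetylcholine ECmax response for full effect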
# An asterisk follows results filed as active; i = inactive; . = not tested or not shown; + = active, no number. In the library only some 2.3% were active in any assay of this set; here they are far more common.
SMILES,TRPC6 inh,TRPC4 agonist,TRPC4 PAM,TRPC4 inh,TRPC6 activator,HEK293 MPD ctr-2,HEK293 MPD ctr 2-2,TRPC4 ctr mod,TRPC4 ctr inh 2,TRPC6 block conf,TRPC6 act confirm,others
Cc1sc2ncnc(SCC(=O)N3CCCC(C(N)=O)C3)c2c1C (centres undefined),i,i,i,i,i,.,.,.,.,.,.,
CN(C)CCCOC(=O)C1c2ccccc2Oc2ccccc21,-8.5*,i,i,i,i,.,.,.,.,63%*,.,TRPC4 spec 2=i;TRPC4 spec=7.3%*;HEK293 MPD ctr 2-1=28%*;HEK293 MPD ctr-1=7.4%*
CN(CCCN1c2ccccc2CCc2ccccc21)CC(=O)c1ccc(Cl)cc1,i,i,i,i,i,.,.,.,.,.,.,
COc1ccc(OC)c(CNc2ncc(-c3cccc([N+](=O)[O-])c3)n2C)c1,i,i,i,i,i,.,.,.,.,.,.,
COc1ccc(NC(=O)Nc2c(C)n(C)n(-c3ccccc3)c2=O)c(OC)c1,-5*,i,i,i,i,i,i,i,i,i,i,
CCOC(=O)c1ccc2ncc(C(=O)OCC)c(Nc3ccc(N4CCOCC4)cc3)c2c1,-9.7*,i,i,i,i,-186%*,i,-46%*,42%*,i,i,
c1ccc(N2CCN(c3ccccc3)C2c2cccnc2)cc1,-5.6*,i,i,i,i,i,i,18%*,31%*,i,.,
CC(=O)OCCc1c2ccccc2c(CCCN(C)C)c2ccccc12,-6.1*,i,i,i,i,-87%*,i,-18%*,67%*,48%*,i,
Cc1ccc(C)c(NC(=O)CN(C)C(=O)CN2C(=O)C3CCCCC3C2=O)c1 (centres undefined),i,i,i,i,i,.,.,.,.,.,.,
CCN(CC)CCCNc1nc(-n2nc(C)cc2C)nc2sc3c(c12)CC(C)(C)OC3,-10*,i,i,i,i,.,.,.,.,57%*,i,TRPC4 spec 2=i;TRPC4 spec=-11%*;HEK293 MPD ctr 2-1=i;HEK293 MPD ctr-1=-204%*
CCCNC(=O)c1c(O)c2cccc3c2n(c1=O)CCC3,i,i,i,i,i,.,.,.,.,.,.,
CC(C)=Cc1oc2ccc([N+](=O)[O-])cc2c1N1CCOCC1,i,i,i,i,i,.,.,.,.,.,.,
O=C(NC1CCCCC1)N1CCCC(c2nc(-c3cccs3)no2)C1 (centres undefined),i,i,i,i,i,.,.,.,.,.,.,
CN(CCNC(=O)c1cc2c(=O)n(C)c3ccccc3c2n1C)Cc1ccccc1,-5.2*,i,i,i,i,i,i,i,56%*,i,i,
COc1ccc2cc3cc(C(=O)NCCN4CCc5ccccc5C4)oc3nc2c1,i,i,i,i,i,.,.,.,.,.,.,
CCCC(=O)N1CCCC(c2nc(-c3cccc(OC)c3)no2)C1 (centres undefined),i,i,i,i,i,.,.,.,.,.,.,
CCCCn1cnc2sc3c(c2c1=N)CCCC3,-7.1*,i,i,i,i,.,.,.,.,i,i,TRPC4 spec 2=62%*;TRPC4 spec=-17%*;HEK293 MPD ctr 2-1=i;HEK293 MPD ctr-1=-228%*
Cc1c(C(=O)OC(C)C(C)C[N+](C)(C)C)oc2ccccc12 (centres undefined),-7.5*,i,i,i,i,i,64%*,i,i,72%*,i,
CCCCCCCCCn1c2c(c(=N)c3c1CCC3)CCCC2,i,i,i,i,i,.,.,.,.,.,.,
C[N+]1(CCOC(=O)C2(c3ccccc3)CCCC2)CCCCC1,-11*,i,i,i,i,.,.,.,.,78%*,i,TRPC4 spec 2=i;TRPC4 spec=i;HEK293 MPD ctr 2-1=-16%*;HEK293 MPD ctr-1=i
CCN(CC)CC#CCOC(=O)C(O)(c1ccccc1)C1CCCCC1 (centres undefined),-6.4*,i,i,i,i,121%*,97%*,26%*,i,81%*,.,
CCCCC1(C)OC(=O)C(=Cc2ccc(N(CC)CC)cc2)C(=O)O1 (centres undefined),i,i,i,i,36*,+,i,186%*,i,i,368%*,
CC1CCN(CCCNC(=O)c2coc3nc4ccccc4nc23)CC1,-5.1*,i,i,i,i,i,i,-16%*,46%*,i,i,
